From publication PMC3165084 (Leukemia, 2011)
Values joined by “and” are separate entries in the source; they are usually repeats but may differ in a detail not shown here. Equal values may be shown once. Marks after values point to notes of the source that are not given here.

Key:
[1] = system: patients with acute myeloid leukemia (AML); assay: Phase 1 dose escalation, week-on week-off oral tipifarnib: toxicity, DLT and MTD; type: in vivo, human
In short: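 Adult patients with AML (M3 excluded) received oral test compound twice daily on days 1–7 and 15–21 of 28-day cycles in 3+3 cohorts. AEs were graded by NCI CTCAE v3.0 from clinic review and patient diaries. DLT was any possibly drug-related […] nonhematologic toxicity (excluding palliated GI events and corrected electrolytes), or non-reversible grade 4 hematologic toxicity without blasts. MTD was ≤1 of 6 with DLT in cycle 1.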

[2] = system: acute myeloid leukemia (AML); assay: Phase 1 dose escalation: clinical response; type: in vivo, human
In short: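 Bone marrow aspiration and biopsy were done within two weeks before therapy and repeated on days 26–28 of each 28-day cycle. Blood counts were taken at least weekly. Response was scored by International Working Group criteria. Intra-patient escalation was allowed if no CR after cycle 1. Patients without PR or clinical improvement after 6 cycles were deemed treatment failures.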

[3] = Plasma pharmacokinetics of tipifarnib, LCMS/MS, non-compartmental analysis; type: in vivo, human
advanced cancer = conditions: 5-day, every 12 hour dosing; highest dose level 1300 mg twice daily for five days; ref [4]; cited from earlier work
[4] = system: myeloid and lymphoid leukemias; conditions: ref [2], cited from earlier work
[5] = system: previously untreated AML or MDS; conditions: 600 mg bid, 21 day schedule, older patients with previously untreated AML or MDS; ref [5]; cited from earlier work
MDS = conditions: above 400 mg bid, 21-day bid dosing; ref [6]; cited from earlier work
solid tumor = conditions: 900 mg bid dose level, week-on, week-off; ref [7]; cited from earlier work
farnesyl transferase = conditions: correlative studies in patients; ref [6]–[8]; cited from earlier work
[6] = 1200 mg bid, Subsequent courses
[7] = AUC12h Day 5 / AUC12h Day 1, 1400 mg bid
[8] = Day 1, 1200 mg, plasma, individual subjects 4-10
[9] = Day 1, 1400 mg, plasma, individual subjects 1-3
[10] = Day 5, 1200 mg bid, plasma, individual subjects 4-10

Cn1cncc1[C@@](N)(c1ccc(Cl)cc1)c1ccc2c(c1)c(-c1cccc(Cl)c1)cc(=O)n2C [tipifarnib, Tipifarnib]
# DLTs ([1]; 400 mg bid): 1
DLT descriptions ([1]; 400 mg bid): hepatic
# DLTs ([1]; 1200 mg bid): 1
DLT descriptions ([1]; 1200 mg bid): renal
ALT, SGPT toxicity, Grade 2 ([1]; 1200 mg bid, Course 1): 2
Anorexia, Grade 2 ([1]; 1200 mg bid, Course 1): 2
Bilirubin toxicity, Grade 2 ([1]; 1200 mg bid, Course 1): 2
Creatinine toxicity, Grade 2 ([1]; 1200 mg bid, Course 1): 2
Creatinine toxicity, Grade 3 ([1]; 1200 mg bid, Course 1): 1
Dehydration, Grade 2 ([1]; 1200 mg bid, Course 1): 1
Fatigue, Grade 2 ([1]; 1200 mg bid, Course 1): 3
Hypoalbuminemia, Grade 2 ([1]; 1200 mg bid, Course 1): 2
Nausea, Grade 2 ([1]; 1200 mg bid, Course 1): 1
Nausea, Grade 3 ([1]; 1200 mg bid, Course 1): 1
Rash / desquamination, Grade 2 ([1]; 1200 mg bid, Course 1): 1
Vomiting, Grade 2 ([1]; 1200 mg bid, Course 1): 2
ALT, SGPT toxicity, Grade 3 [1, 6]: 1
AST, SGOT toxicity, Grade 2 [1, 6]: 1
Anorexia, Grade 2 [1, 6]: 1
Ataxia, Grade 3 [1, 6]: 1
Bilirubin toxicity, Grade 2 [1, 6]: 1
Constipation, Grade 2 [1, 6]: 1
Creatinine toxicity, Grade 2 [1, 6]: 3
Fatigue, Grade 3 [1, 6]: 2
Febrile neutropenia, Grade 3 [1, 6]: 1
Hyperglycemia, Grade 2 [1, 6]: 2
Hypoalbuminemia, Grade 2 [1, 6]: 2
Nausea, Grade 2 [1, 6]: 2
Restless leg syndrome, Grade 2 [1, 6]: 1
Syncope (fainting), Grade 3 [1, 6]: 1
Vomiting, Grade 2 [1, 6]: 2
Weight loss, Grade 2 [1, 6]: 1
# DLTs ([1]; 1400 mg bid): 2
DLT descriptions ([1]; 1400 mg bid): renal
# DLTs ([1]; 1600 mg bid): 2 ^*
DLT descriptions ([1]; 1600 mg bid): hepatic, renal ^*
maximum tolerated dose (MTD) ([1]; oral twice daily, days 1–7 and 15–21 of each 28-day cycle, first-cycle DLT): 1200 mg bid
Responses ([2]; 800 mg bid): 1 CMML patient cleared leukemic blasts
marrow blasts, change ([2]; 800 mg bid, one patient, over 3 cycles): from 36% to 10%
Responses ([2]; 1000 mg bid): 1 CR went to transplant
Responses ([2]; 1200 mg bid): 2 CRs, 1 marrow response (from 50%-7% blasts)
duration of CR ([2]; 1200 mg bid, individual CR patients): one month
Responses ([2]; 1400 mg bid): minor responses
decrease of bone marrow blasts ([2]; 1400 mg bid, two patients): ≥ 50%
complete remissions (CR) seen ([2]; all dose levels, 44 patients, 1000 mg and 1200 mg bid): 3
complete responses in expansion group ([2]; expansion group, 7 patients at MTD 1200 mg bid): no complete responses
formal responses ([2]; lower dose levels (below 1000 mg bid)): No formal responses
Accumulation Index, median ([3]; AUC12h Day 5 / AUC12h Day 1, 1200 mg bid): 1.2 and 1.23
Accumulation Index ([3]; AUC12h Day 5 / AUC12h Day 1, 1200 mg bid, individual subjects 4-10): 1.23 and 0.91 and 2.40 and 1.55
Accumulation Index, high [3, 7]: 1.37
Accumulation Index, low [3, 7]: 0.97
Accumulation Index, median [3, 7]: 1.17
Accumulation Index ([3]; AUC12h Day 5 / AUC12h Day 1, 1400 mg bid, individual subjects 1-3): 1.37 and 0.97
Cmin, high ([3]; Day 1, 1200 mg, plasma): 402 ng/mL
Cmin, low ([3]; Day 1, 1200 mg, plasma): 82 ng/mL
Cmin, median ([3]; Day 1, 1200 mg, plasma): 166 ng/mL
AUC12h [3, 8]: 3905 ng·h/mL
Cmax [3, 8]: 804 ng/mL and 1180 ng/mL and 479 ng/mL and 2300 ng/mL
Cmin [3, 8]: 132 ng/mL and 339 ng/mL and 166 ng/mL and 82 ng/mL and 402 ng/mL
Tmax [3, 8]: 3.0 h
Cmin, low ([3]; Day 1, 1400 mg, plasma): 145 ng/mL
Cmin, median ([3]; Day 1, 1400 mg, plasma): 237 ng/mL
Cmin [3, 9]: 329 ng/mL and 145 ng/mL
Tmax [3, 9]: 3.2 h
AUC12h [3, 10]: 4815 ng·h/mL and 7001 ng·h/mL and 7787 ng·h/mL and 9221 ng·h/mL
Cmax [3, 10]: 1880 ng/mL and 2490 ng/mL and 1020 ng/mL
Cmin [3, 10]: 97 ng/mL and 204 ng/mL and 234 ng/mL and 283 ng/mL and 166 ng/mL and 113 ng/mL and 101 ng/mL
Tmax [3, 10]: 3.0 h and 3.1 h and 2.8 h
Cmin ([3]; Day 5, 1400 mg bid, plasma, individual subjects 1-3): 781 ng/mL and 170 ng/mL
tipifarnib accumulation between days 1 and 5 ([3]; at 1200 and 1400 mg bid): relatively modest
AUC(0-t) ([3]; human, plasma, oral, 1200 mg, AUC12h, high, Day 1, 1200 mg, plasma): 15700 ng·h/mL
AUC(0-t) ([3]; human, plasma, oral, 1200 mg, AUC12h, high, Day 5, 1200 mg bid, plasma): 14200 ng·h/mL
AUC(0-t) ([3]; human, plasma, oral, 1200 mg, AUC12h, low, Day 1, 1200 mg, plasma): 3240 ng·h/mL
AUC(0-t) ([3]; human, plasma, oral, 1200 mg, AUC12h, low, Day 5, 1200 mg bid, plasma): 4620 ng·h/mL
AUC(0-t) ([3]; human, plasma, oral, 1200 mg, AUC12h, median, Day 1, 1200 mg, plasma): 4740 ng·h/mL
AUC(0-t) ([3]; human, plasma, oral, 1200 mg, AUC12h, median, Day 5, 1200 mg bid, plasma): 7370 ng·h/mL
Cmax ([3]; human, plasma, oral, 1200 mg, Cmax, high, Day 1, 1200 mg, plasma): 3160 ng/mL
Cmax ([3]; human, plasma, oral, 1200 mg, Cmax, high, Day 5, 1200 mg bid, plasma): 2500 ng/mL
Cmax ([3]; human, plasma, oral, 1200 mg, Cmax, low, Day 1, 1200 mg, plasma): 404 ng/mL
Cmax ([3]; human, plasma, oral, 1200 mg, Cmax, low, Day 5, 1200 mg bid, plasma): 762 ng/mL
Cmax ([3]; human, plasma, oral, 1200 mg, Cmax, median, Day 1, 1200 mg, plasma): 906 ng/mL
Cmax ([3]; human, plasma, oral, 1200 mg, Cmax, median, Day 5, 1200 mg bid, plasma): 1210 ng/mL
concentration at 5 day ([3]; human, plasma, oral, 1200 mg, Cmin, high, Day 5, 1200 mg bid, plasma): 283 ng/mL
concentration at 5 day ([3]; human, plasma, oral, 1200 mg, Cmin, low, Day 5, 1200 mg bid, plasma): 97 ng/mL
concentration at 5 day ([3]; human, plasma, oral, 1200 mg, Cmin, median, Day 5, 1200 mg bid, plasma): 166 ng/mL
Tmax ([3]; human, plasma, oral, 1200 mg, Tmax, high, Day 1, 1200 mg, plasma): 3 h
Tmax ([3]; human, plasma, oral, 1200 mg, Tmax, high, Day 5, 1200 mg bid, plasma): 5 h
Tmax ([3]; human, plasma, oral, 1200 mg, Tmax, low, Day 1, 1200 mg, plasma): 2 h
Tmax ([3]; human, plasma, oral, 1200 mg, Tmax, low, Day 5, 1200 mg bid, plasma): 1 h
Tmax ([3]; human, plasma, oral, 1200 mg, Tmax, median, Day 1, 1200 mg, plasma): 2.1 h
Tmax ([3]; human, plasma, oral, 1200 mg, Tmax, median, Day 5, 1200 mg bid, plasma): 3 h
AUC(0-t) ([3]; human, plasma, oral, 1400 mg, AUC12h, high, Day 1, 1400 mg, plasma): 18700 ng·h/mL
AUC(0-t) ([3]; human, plasma, oral, 1400 mg, AUC12h, high, Day 5, 1400 mg bid, plasma): 25600 ng·h/mL
AUC(0-t) ([3]; human, plasma, oral, 1400 mg, AUC12h, low, Day 1, 1400 mg, plasma): 8950 ng·h/mL
AUC(0-t) ([3]; human, plasma, oral, 1400 mg, AUC12h, low, Day 5, 1400 mg bid, plasma): 8710 ng·h/mL
AUC(0-t) ([3]; human, plasma, oral, 1400 mg, AUC12h, median, Day 1, 1400 mg, plasma): 13800 ng·h/mL
AUC(0-t) ([3]; human, plasma, oral, 1400 mg, AUC12h, median, Day 5, 1400 mg bid, plasma): 17100 ng·h/mL
Cmax ([3]; human, plasma, oral, 1400 mg, Cmax, high, Day 1, 1400 mg, plasma): 4240 ng/mL
Cmax ([3]; human, plasma, oral, 1400 mg, Cmax, high, Day 5, 1400 mg bid, plasma): 3890 ng/mL
Cmax ([3]; human, plasma, oral, 1400 mg, Cmax, low, Day 1, 1400 mg, plasma): 1690 ng/mL
Cmax ([3]; human, plasma, oral, 1400 mg, Cmax, low, Day 5, 1400 mg bid, plasma): 1370 ng/mL
Cmax ([3]; human, plasma, oral, 1400 mg, Cmax, median, Day 1, 1400 mg, plasma): 3920 ng/mL
Cmax ([3]; human, plasma, oral, 1400 mg, Cmax, median, Day 5, 1400 mg bid, plasma): 2630 ng/mL
concentration at 12 h ([3]; human, plasma, oral, 1400 mg, Cmin, high, Day 1, 1400 mg, plasma): 329 ng/mL
concentration at 5 day ([3]; human, plasma, oral, 1400 mg, Cmin, high, Day 5, 1400 mg bid, plasma): 781 ng/mL
concentration at 5 day ([3]; human, plasma, oral, 1400 mg, Cmin, low, Day 5, 1400 mg bid, plasma): 170 ng/mL
concentration at 5 day ([3]; human, plasma, oral, 1400 mg, Cmin, median, Day 5, 1400 mg bid, plasma): 476 ng/mL
Tmax ([3]; human, plasma, oral, 1400 mg, Tmax, high, Day 1, 1400 mg, plasma): 3.2 h
Tmax ([3]; human, plasma, oral, 1400 mg, Tmax, high, Day 5, 1400 mg bid, plasma): 5 h
Tmax ([3]; human, plasma, oral, 1400 mg, Tmax, low, Day 1, 1400 mg, plasma): 2 h
Tmax ([3]; human, plasma, oral, 1400 mg, Tmax, low, Day 5, 1400 mg bid, plasma): 3 h
Tmax ([3]; human, plasma, oral, 1400 mg, Tmax, median, Day 1, 1400 mg, plasma): 3.1 h
Tmax ([3]; human, plasma, oral, 1400 mg, Tmax, median, Day 5, 1400 mg bid, plasma): 4 h
AUC(0-t) ([3]; human, plasma, oral, median AUC12h, remaining patients, day 1): 7580 ng·h/mL
AUC(0-t) ([3]; human, plasma, oral, median AUC12h, remaining patients, day 5): 4320 ng·h/mL
AUC(0-t) ([3]; human, plasma, oral, median AUC12h, two patients with decreased blasts, day 1): 16300 ng·h/mL
AUC(0-t) ([3]; human, plasma, oral, median AUC12h, two patients with decreased blasts, day 5): 13200 ng·h/mL
Cmax ([3]; human, plasma, oral, median Cmax, remaining patients, day 1): 1290 ng/mL
Cmax ([3]; human, plasma, oral, median Cmax, remaining patients, day 5): 881 ng/mL
Cmax ([3]; human, plasma, oral, median Cmax, two patients with decreased blasts, day 1): 2440 ng/mL
Cmax ([3]; human, plasma, oral, median Cmax, two patients with decreased blasts, day 5): 2550 ng/mL
fold higher median AUC and Cmax in the two patients with decreased blasts vs median of the non-responders ([3]; on both day 1 and day 5): 2–3 fold
pharmacokinetic behavior (dose linearity) ([3]; present data taken together with earlier studies): linear up to doses as high as 1400 mg bid
protocol-defined maximum tolerated dose (MTD) (advanced cancer): not achieved
response at lowest dose level ([4]; 100 mg bid, 21-day continuous dosing): a CR at the lowest dose level
overall response rate ([4]; 34 patients, 21-day continuous dosing schedule): 29%
partial response, patients [5]: 10%
dose limiting toxicities (MDS): headache, fatigue, confusion, and vision changes
DLT (solid tumor): grade 3 fatigue
duration of farnesyl transferase inhibition after administration (farnesyl transferase): seven days
